In brackets after ≈: the same amount, converted by molar mass. Activity calls are given as the source filed them.

Data set [1] relates to Staphylococcus aureus. Nature of the data set: Antibacterial activity against methicillin resistant Staphylococcus aureus 119 assessed as inhibition of bacterial growth at 0.5 ug/ml incubated for 18 to 20 hrs by CLSI protocol based broth microdilution method. The data set is classed as functional, organism-based. The settings on record: dose 0.5 µg/ml, time 18-20 hrs. On the technique in general: In broth dilution the organism is exposed to a series of concentrations in liquid medium.

For data set [2], the system named is Enterococcus faecium. Briefly: Antibacterial activity against Enterococcus faecium 700221 assessed as inhibition of bacterial growth incubated for 18 to 20 hrs by CLSI protocol based broth microdilution method. The format is functional. The settings on record: time 18-20 hrs. The method, boiled down: (§1)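 Enterococci and L. monocytogenes were diluted from a 0.5 McFarland suspension in TSB. They were incubated with serial dilutions of test agent in broth microdilution, and the MIC was recorded.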

The subject of data set [3] is Staphylococcus aureus. Nature of the data set: Induction of drug resistance in methicillin resistant Staphylococcus aureus NRS384 USA300 assessed as fold change in MIC measured from passage 5 to 14 by broth microdilution method. The format is functional. Put shortly:
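Multi-step resistance in MRSA USA300 over 14 consecutive passages, with rifampicin as the control antibiotic. The MIC was determined by broth microdilution at each passage. Resistance was defined as a greater than four-fold rise over the initial MIC.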

Data set [4] can be described thus: Hemolytic activity in rabbit erythrocytes at 16 ug/ml incubated for 30 mins by absorbance based assay. The data set is classed as toxicity, cell-based, Oryctolagus cuniculus, Erythrocyte. The settings on record: at 16 µg/mL, read-out: Activity. The method, boiled down:
(§2)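 Rabbit erythrocytes were washed three times in PBS pH 7.4 and adjusted to A540 0.8. They were mixed 1:1 with compound (final 16, 32, 64 μg mL−1) for 30 min at 37 °C. After centrifugation at 13 000 × g for 5 min, supernatant A540 was read as % of 1% Triton X-100 complete hemolysis. PBS served as negative control. Each concentration was run twice.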

Data set [5] has as its system Vero. Nature of the data set: Cytotoxicity against African green monkey Vero cells assessed as reduction in cell viability at 64 ug/ml incubated for 24 hrs by MTS assay. The data set is classed as toxicity, cell-based. The settings on record: chlorocebus sabaeus, dose 64 µg/ml. Put shortly: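 Vero or HaCaT cells were exposed to 32, 64 and 128 μg mL−1 compound in triplicate for 24 h at 37 °C, 5% CO2, with a DMSO control. MTS was then added for 4 h and OD490 read. Analysis used two-way ANOVA with Dunnett's post hoc test (p < 0.05).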
(Tetrazolium assays rely on reduction of a dye to a coloured formazan, in cell work by metabolically active cells.)

Data set [6] relates to Staphylococcus aureus. Nature of the data set: Antibacterial activity against methicillin sensitive Staphylococcus aureus 6538 assessed as inhibition of bacterial growth incubated for 18 to 20 hrs by CLSI protocol based broth microdilution method. The data set is classed as functional. The settings on record: time 18-20 hrs. The method, boiled down: (§3)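 Broth microdilution against staphylococcal clinical isolates. Each strain was prepared as a 0.5 McFarland suspension and diluted in cation-adjusted Mueller Hinton broth to ~5 × 10^5 CFU mL−1. Serial dilutions of test agents in DMSO stock were incubated with the bacteria, and the MIC was recorded.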

Data set [7] can be described thus: Hemolytic activity in rabbit erythrocytes at 32 to 64 ug/ml incubated for 30 mins by absorbance based assay. The format is toxicity, cell-based, Oryctolagus cuniculus. The settings on record: erythrocyte, 0.5 h, dose 32-64 µg/ml. The method, boiled down: as §2
The subject of data set [8] is Staphylococcus aureus. Briefly: Antibacterial activity against methicillin resistant Staphylococcus aureus NRS384 USA300 infected in Balb/c mouse model of skin infection assessed as reduction in inflammation administered topically twice daily for three consecutive days from day 4 to 6 and measured 24 hrs post last dose. The data set is classed as functional, organism-based. The settings on record: route top, time 4.0 day. Put shortly: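 Mice were anesthetized with 2,2,2-tribromoethanol and injected subcutaneously with 100 μL containing 2 × 10^9 CFU MRSA USA300 in 0.5% HPMC in saline. Topical treatment used a petroleum jelly vehicle, with a fusidic acid positive control. Lesions were photographed 24 h after the last dose. A ~1.5 cm2 skin patch (homogenized in 1 mL saline) and the spleen (in 0.5 mL) were serially diluted and plated on MSA at 37 °C overnight for CFU.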

For data set [9], the system named is Staphylococcus aureus. Briefly: Antibacterial activity against methicillin sensitive Staphylococcus aureus 107 assessed as inhibition of bacterial growth incubated for 18 to 20 hrs by CLSI protocol based broth microdilution method. The format is functional. The settings on record: time 18-20 hrs. Put shortly: as §3
Data set [10] has as its system Staphylococcus aureus. Nature of the data set: Antibacterial activity against methicillin resistant Staphylococcus aureus NRS384 USA300 assessed as inhibition of bacterial growth incubated for 18 to 20 hrs by CLSI protocol based broth microdilution method. The data set is classed as functional. The settings on record: time 18-20 hrs, read-out: MIC. The method, boiled down:
as §3

The subject of data set [11] is Staphylococcus aureus. Nature of the data set: Antibacterial activity against methicillin resistant Staphylococcus aureus 384 assessed as inhibition of bacterial growth incubated for 18 to 20 hrs by CLSI protocol based broth microdilution method. The data set is classed as functional. The settings on record: time 18-20 hrs. The method, boiled down:
as §3

Data set [12] concerns Streptococcus pyogenes. Nature of the data set: Antibacterial activity against Streptococcus pyogenes MGAS 1882 assessed as inhibition of bacterial growth incubated for 18 to 20 hrs by CLSI protocol based broth microdilution method. The format is functional. The settings on record: time 18-20 hrs. Put shortly: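 Streptococci were diluted from a 0.5 McFarland suspension in cation-adjusted Mueller Hinton broth with 5% lysed horse blood. They were incubated with serial dilutions of test agent in broth microdilution, and the MIC was recorded.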

Data set [13] has as its system Staphylococcus aureus. Briefly: Antibacterial activity against vancomycin resistant Staphylococcus aureus 10 assessed as inhibition of bacterial growth at 0.5 ug/ml incubated for 18 to 20 hrs by CLSI protocol based broth microdilution method. The format is functional, organism-based. The settings on record: dose 0.5 µg/ml, time 18-20 hrs.
Data set [14] deals with Listeria monocytogenes. Briefly: Antibacterial activity against Listeria monocytogenes 19111 assessed as inhibition of bacterial growth incubated for 18 to 20 hrs by CLSI protocol based broth microdilution method. The data set is classed as functional. The settings on record: time 18-20 hrs. Put shortly: as §1
Data set [15] concerns Staphylococcus aureus. Nature of the data set: Antibacterial activity against vancomycin resistant Staphylococcus aureus 12 assessed as inhibition of bacterial growth incubated for 18 to 20 hrs by CLSI protocol based broth microdilution method. The data set is classed as functional. The settings on record: time 18-20 hrs. The method, boiled down: as §3

For the compound `C/C(=N\NC(=N)N)c1ccc(NC(=O)Nc2ccc(C#Cc3ccccc3)cc2)cc1`, the outcome in [1], in data set [8] and in [13] was Active. Moreover, the MIC in data set [2], in data set [6], in [9], in [10], in data set [11] and in data set [12] was 0.5 µg/mL (≈ 1.22 µM) in each case. The minimal inhibitory concentration (MIC) in [14] and in data set [15] was 0.5 µg/mL (≈ 1.22 µM) in each case. Besides, in [3], the “fold change (FC)” value amounted to 1. Besides, the hemolysis at 0.5 h, 16 ug/ml in [4] is 2%. The Activity entry in [5] is “Non-Toxic”; in data set [7] it was “Toxic”.

The values are drawn from ChEMBL document CHEMBL5230171, “Expanding the structure-activity relationships of alkynyl diphenylurea scaffold as promising antibacterial agents” (RSC Med Chem, 2023).
